Experimental data: publication PMC7683378 (Journal of autoimmunity, 2020)

Experiments:
[1] = system: recombinant HLA-DQ8 protein; experiment: DELFIA immunoassay: inhibition of binding of other HLA-DQ8-binders; set-up: species or system human; conditions: biotinylated GAD65 or gliadin peptide with RI-D-peptide
[2] = system: recombinant HLA-DQ8 protein; type: binding, human; conditions: serially diluted to 0.5 μM, 48 hours at 37 °C
Procedure, shortened: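 DELFIA: recombinant HLA-DQ8 (0.012 mg/ml) with 10 μM biotinylated InsB:9-23, plus RI-D-peptide serially diluted to 0.5 μM final, 48 h at 37 °C in 0.1% BSA/PBS with 0.05% Triton. Then bound on nickel-coated plates 2 h at RT, washed, Eu-streptavidin 30 min at RT, washed, enhancement solution ~1 h. Time-resolved fluorescence gave percent inhibition.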

[3] = system: PBMCs from HLA-DQ8 positive T1D patients; experiment: Lymphocyte proliferation; type: cell-based, human; conditions: all peptides 20 μg/ml; gated on live T-cells
Procedure, shortened: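 Fresh Ficoll-isolated PBMCs from patients with at least one DQB*03:02 allele, in RPMI/10% FBS. Stimulated 48 h with InsB:9-23 or scrambled InsB:9-23, with or without RI-D-peptides or scrambled versions, all at 20 μg/ml. Proliferation by CFSE as for mouse lymphocytes, gated on live T-cells. Inhibition = 100 − 100 × (proliferation with/without RI-D-peptide).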

[4] = system: lymphocytes from immunized SJL-DQ8 mice; experiment: ELISPOT of IL-2 and IFN-γ secretion by lymphocytes of immunized SJL-DQ8 mice; type: cell-based, mouse; conditions: 5X10^5 lymphocytes, peptides 20 μg/ml, 48 hours
Procedure, shortened: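 SJL-DQ8 mice (6; 3 female, 3 male) immunised s.c. with 150 μg InsB:9-23 in CFA and boosted in IFA. 5×10^5 spleen/draining-node lymphocytes plated on nitrocellulose wells coated with 4 μg/ml IL-2 or 10 μg/ml anti-IFN-γ capture antibody, 48 h at 37 °C with peptides at 20 μg/ml. Biotinylated detection antibody 2 h, streptavidin-AP 1 h, BCIP/NBT development. Positive response: >20 net SFC/10^6 and P<0.05 (t-test, triplicates).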

[5] = system: lymphocytes from immunized SJL-DQ8 mice; experiment: Ex vivo cytokine production; type: cell-based, mouse; conditions: all peptides 20 μg/ml, 48 hours, Luminex; 20 SJL-DQ8 mice
Procedure, shortened: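 Lymphocytes from spleens and draining nodes of SJL-DQ8 mice (6–8 weeks) immunised s.c. with 150 μg InsB:9-23 in CFA and boosted in IFA. Plated at 2×10^5 cells/well in RPMI/10% FBS with medium, InsB:9-23 with or without RI-D-peptides or scrambled versions, or scrambled InsB:9-23, all at 20 μg/ml. Supernatants taken at 48 h, kept at −80 °C, cytokines by mouse Milliplex Luminex panel.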

[6] = system: PBMCs from HLA-DQ8 positive T1D patients; experiment: Cytokine production; type: cell-based, human; conditions: all peptides 20 μg/ml, 48 hours, Luminex; 31 new onset DQ8 positive T1D patients
Procedure, shortened: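 Fresh PBMCs from heparinised blood (Ficoll) of patients genotyped for at least one DQB*03:02 allele, seeded in RPMI/10% FBS. Stimulated 48 h with InsB:9-23 or scrambled InsB:9-23, with or without RI-D-peptides or scrambled versions, all peptides at 20 μg/ml. Supernatant cytokines by Luminex, as for mouse lymphocytes. Long-standing (>10 years) DQ8 T1D patients served as controls.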

[7] = system: 5KC cells (TCR specific for the InsB:9-23–DQ8 complex); experiment: Cellular antigen presentation assay; type: cell-based, mouse; conditions: BSM cells + 5KC cells incubated with the peptide; IL-2 by Luminex
Procedure, shortened: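 HLA-DQ8-homozygous BSM B-cells (RPMI, 10% FBS, 37 °C, 5% CO2): 10^6 cells loaded overnight with 200 μg/ml InsB:9-23 (scrambled InsB:9-23 or gliadin as negative peptides), washed twice with PBS, then given RI-D-peptide or scrambled control for 2 h at 37 °C. 5KC mouse T-hybridoma cells with human TCR added 1:1, overnight. Supernatant IL-2 by Luminex; anti-CD3/CD28 beads as positive control; 4–5 independent experiments.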

[8] = system: lymphocytes from immunized SJL-DQ8 mice; experiment: Ex vivo lymphocyte proliferation; type: cell-based, mouse; conditions: all peptides 20 μg/ml, 5 days, flow cytometry
Procedure, shortened: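 Spleen/draining-node cells from InsB:9-23-immunised SJL-DQ8 mice, 10^6 cells at 2×10^6/ml in 0.1% BSA/PBS, labelled with 1.5 μM CFSE for 10 min at 37 °C. Quenched with ice-cold RPMI/10% FBS, 5 min on ice, washed three times. Plated at 2×10^5 cells/well with peptides at 20 μg/ml for 5 days. Flow cytometry gated on live singlets; at least triplicates; inhibition = 100 − 100 × (proliferation with/without RI-D-peptide).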

| Sequence | Competition with other HLA-DQ8-binders (GAD65, gliadin) [1] | Dose dependence of inhibition of InsB:9-23 binding to HLA-DQ8 [2] | Lymphocytes proliferation in PBMCs stimulated with InsB:9-23 (CFSE assay) [3] | IFN-γ ELISPOT response to InsB:9-23 [4] | IL-2 ELISPOT response to InsB:9-23 [4] | IFN-γ production by lymphocytes stimulated with InsB:9-23 [5] | IL-2 production by lymphocytes stimulated with InsB:9-23 [5] | IFN-γ production in PBMCs stimulated with InsB:9-23 [6] | IL-2 production in PBMCs stimulated with InsB:9-23 [6] | Activation of 5KC T-cells (IL-2 secretion) by the peptide itself [7] | Lymphocyte proliferation induced by InsB:9-23 (CFSE assay) [8] |
| --- | --- | --- | --- | --- | --- | --- | --- | --- | --- | --- | --- |
| FFGGREGCVLYLAEVLHSG [RI-EXT] | competed only with InsB:9-23 and not with other HLA-DQ8-binders | dose-dependent | significantly suppressed | significantly decreased | significantly decreased | significantly blocked | significantly blocked | significantly suppressed | significantly suppressed | did not activate TCR | significantly suppressed |
| GGREGCVLYLAEVGG [RI-CT] | competed only with InsB:9-23 and not with other HLA-DQ8-binders | dose-dependent | significantly suppressed | significantly decreased | significantly decreased | significantly blocked | significantly blocked | significantly suppressed | significantly suppressed | did not activate TCR | significantly suppressed |
